Laboratory results: publication PMC2687631 (Yonsei Medical Journal, 2006)

How the values were obtained:
[1] = tested on: hPTH/PTHrp receptor; details: LLC-PK cells stably expressing a high level of the hPTH/PTHrp receptor; cited from earlier work
[2] = tested on: mice; details: cited from earlier work
[3] = tested on: animals and humans; details: cited from earlier work
[4] = tested on: ovariectomized rat model; assay: Femoral length and cross-sectional diameter at mid-diaphysis; type: in vivo, Sprague-Dawley rats; details: ovx rats, subcutaneous for 5 weeks; p<0.05 vs. OVX
In short: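 Female Sprague-Dawley rats were ovariectomized at 10 weeks (sham group unoperated), left untreated for 4 weeks, then dosed daily s.c. for 5 weeks with test compound (30 nM/kg), rhPTH(1-84) (8 nM/kg) or 0.9% saline vehicle, seven per group. Left femur length (greater trochanter to intercondylar fossa) and mid-diaphysis AP/ML diameters measured by digital caliper. Means and SD; ANOVA with Bonferroni.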

PTH (1-14): N-terminal fragment 1-14 of parathyroid hormone (SVSEIQLMHNLGKH; Parathyroid hormone; UniProt P01270 32-45, looked up, fragment)
cAMP formation relative to PTH (1-34) [1]: about 10^-3 folds

PTH (1-31): PTH (1-31) fragment
Potency in stimulating bone resorption parameters vs PTH (1-34) [2]: less potent | Potency on bone formation vs PTH (1-34) [2]: as potent as PTH (1-34)

B1: PTH: parathyroid hormone, low dose, intermittently administered (protein, UniProt P01270 32-115, looked up)
Parathyroid hormone: SVSEIQLMHNLGKHLNSMERVEWLRKKLQDVHNFVALGAPLAPRDAGSQRPRKKEDNVLVESHEKSLGEADKADVNVLTKAKSQ
modifications: Parathyroid hormone
Anabolic effect / bone mass (in words) [3]: significant increase in bone mass

B2: rhPTH (1-84): recombinant human PTH (1-84), donated by the Mogam Biotechnology Research Institute (protein, UniProt P01270 32-115, looked up)
Parathyroid hormone: B1 Parathyroid hormone
modifications: Parathyroid hormone
Femoral length (in words) [4]: significantly increased length
